Screens: PubChem, several laboratories
PRMT1 FP inh = PRMT1 methyltransferase inhibitors, primary screen, biochemical, fluorescence polarization; Protein arginine N-methyltransferase 1 (Homo sapiens), Q99873; recombinant PRMT1, activity-based probe fluorescence polarization; inhibition, % at 2.79 µM; hit rate 1.3% among 370,000;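 active = inhibition above about 21% made by adding two undisclosed values, limit read from the data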
PAD4 inh = human PAD4 inhibitors, primary screen, biochemical, fluorescence polarization, 1536-well format; Protein-arginine deiminase type-4 (Homo sapiens), Q9UM07; hit rate 0.41% among 330,000; inhibition, % at 6.36 µM; recombinant PAD4, RCA probe fluorescence polarization;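 active = percent inhibition above a cutoff equal to the mean of all tested compounds plus 3 SD, cut at about 15% in these data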;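 also: 0% = PAD4 with RCA probe and DMSO and 100% = probe without PAD4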
TDP2 absorb = human TDP2 enzyme inhibitors, primary screen, biochemical, epi absorbance, recombinant enzyme; T5PNP hydrolysis, p-nitrophenol absorbance 415 nm; Tyrosyl-DNA phosphodiesterase 2 (Homo sapiens), O95551; inhibition, % at 12.8 µM; AID 720702, 2013; hit rate 0.34% among 370,000;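 active = inhibition above the mean of all tested compounds plus 3 SD, set per campaign, cut at about 25% in these data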;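 also: 0% = DMSO with enzyme and 100% = buffer with substrate but no TDP2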
Target sequence (O95551 whole entry, looked up): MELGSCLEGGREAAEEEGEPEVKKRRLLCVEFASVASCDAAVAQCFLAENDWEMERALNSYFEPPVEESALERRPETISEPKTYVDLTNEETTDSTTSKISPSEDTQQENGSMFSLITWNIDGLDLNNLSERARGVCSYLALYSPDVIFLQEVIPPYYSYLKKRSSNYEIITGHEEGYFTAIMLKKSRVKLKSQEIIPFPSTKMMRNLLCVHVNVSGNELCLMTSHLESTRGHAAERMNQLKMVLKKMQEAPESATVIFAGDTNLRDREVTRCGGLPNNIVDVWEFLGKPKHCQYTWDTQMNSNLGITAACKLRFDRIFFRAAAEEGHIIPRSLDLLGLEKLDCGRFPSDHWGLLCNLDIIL
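Test system: human TDP2 enzyme; Input: 120 nM TDP2 per well; Buffer or medium: Mg2+-containing Tris-HCl buffer, pH 7.5; Reagent: 5 mM T5PNP; Dosing: 12.8 µM single point, 1% DMSO; Incubation: reaction 2 h, 37 °C; Detection: p-Nitrophenol epi absorbance; Read-out: % inhibition relative to enzyme-containing and enzyme-free wells; Replicates: single well per compound.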
GSTO1 counter = inhibitors of recombinant GSTO1, primary screen, counter-screen for RBBP9 inhibitor project, biochemical, fluorescence polarization. Glutathione S-transferase omega-1 (Homo sapiens), P78417. activity-based probe fluorescence polarization. inhibition, % at 5.96 µM. hit rate 1.1% among 300,000;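 active = inhibition above the campaign mean inhibition plus 3 SD, cut at about 35% in these data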;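 also: 0% = GSTO1-1 with DMSO and 100% = wells lacking GSTO1-1 enzyme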
Target sequence (P78417 whole entry, looked up): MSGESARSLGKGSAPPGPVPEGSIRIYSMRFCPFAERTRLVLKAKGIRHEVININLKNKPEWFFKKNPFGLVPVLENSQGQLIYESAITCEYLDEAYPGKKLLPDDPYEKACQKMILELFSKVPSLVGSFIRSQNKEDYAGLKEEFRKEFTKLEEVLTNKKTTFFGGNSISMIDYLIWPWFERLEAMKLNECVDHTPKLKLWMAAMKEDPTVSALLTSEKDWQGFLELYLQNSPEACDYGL
Apaf1 inhib = inhibitors of human Apaf-1 apoptosome, primary screen, biochemical, DEVD-Rh110 fluorescence, uHTS. Apoptotic protease-activating factor 1 (Homo sapiens), O14727. AID 489030, 2010. reconstituted apoptosome caspase-3 activity. hit rate 0.71% among 330,000. inhibition, % at 20 µM; active = inhibition of at least 40% at 20 µM;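 also: plate controls were DMSO wells for no effect and DEVD-CHO caspase inhibitor wells for full effect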
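Material: biochemical Apaf-1 apoptosome reconstitution. Medium: Hepes buffer, pH 7.5. Also added: cytochrome c activation, bis-DEVD rhodamine 110 substrate. Timing: 30 min compound preincubation, 50 min activation, room temperature. Measured by: rhodamine 110 fluorescence at Ex 480/Em 540 nm.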
Apaf-1 inh conf2 = Apaf-1 inhibitors, single-dose retest, confirmation, biochemical, fluorescence, DEVD-Rh110, 20 µM | shares compounds with Apaf1 inhib | reconstituted apoptosome, caspase-3 DEVD-Rh110 fluorescence | inhibition, % at 20 µM | hit rate 25% among 1,800 | AID 504614, 2011;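 active = mean inhibition of at least 40% at 20 µM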;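 also: plate controls were DMSO wells for no effect and DEVD-CHO caspase inhibitor control wells for full effect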
Rh110 quench = Rh110 fluorescence interference by putative Apaf-1 inhibitors, confirmation, artefact control for Apaf-1 inhibitor project, biochemical, 20 µM; shares compounds with Apaf1 inhib; quenched caspase reaction; activation (fluorescence interference), % at 20 µM; 1,800 tested, under 10 active; AID 504615, 2011;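 active = signal rise of 40% or more at 20 µM, treated as a fluorescence artifact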
Fluor interf inh = fluorescence interference of Apaf-1 inhibitor hits, dose response, artefact control for Apaf-1 inhibitor project. 460 tested, under 10 active. IC50, µM. fluorescence interference counterscreen, Apaf-1 assay format. shares compounds with Apaf1 inhib. AID 588538, 2011; call rule not given here
* hit, by the source's call; x = not tested or not shown. The list is not random: actives were taken first. Their share in the collection is about 2.6%.

SMILES | PRMT1 FP inh | PAD4 inh | TDP2 absorb | GSTO1 counter | Apaf1 inhib | Apaf-1 inh conf2 | Rh110 quench | others
C=CC[C@@H](Cc1ccc(F)cc1)C(=O)OC[C@@H]1CCCN1C(=O)[C@@H](CC=C)CC(=O)N[C@@H](CO)Cc1ccccc1 | 3 | -3 | -2 | x | 40* | 18 | 11
O=C(c1ccc2ncsc2c1)N1CCCCC1 | 8 | 3 | 12 | 12 | 4 | x | x
CC(C)N(Cc1cc2ccccc2[nH]c1=O)C(=O)C1CCCCC1 | -1 | -6 | -11 | -8 | 57* | 65* | 6 | Fluor interf inh=>100
COc1cc(/C=C2/C(=O)N(c3ccc(Br)cc3)N=C2C)cc(OC)c1OC | x | x | x | x | 94* | 7 | 1
O=c1cc(Nc2cccc(Br)c2)[nH]c(=O)[nH]1 | 1 | 1 | 8 | -9 | 7 | x | x
O=c1[nH]c(C2CCCN(S(=O)(=O)c3ccccc3F)C2)nc2c1nnn2Cc1ccccc1Cl (centres undefined) | 2 | 4 | -7 | 11 | 41* | 35 | 14
O=C(OCC(=O)c1cccs1)c1ccccc1 | -1 | -2 | -2 | -1 | 0 | x | x
O=C(COC(=O)c1ccccc1)NCC1CCCO1 (centres undefined) | -3 | -5 | 14 | 1 | 56* | 5 | 1
CCCCN(CC)c1nc(N)c2c(N)nc(OCC)cc2c1C#N | 4 | -16 | -10 | 15 | 98* | 16 | 11
O=C(/C=C/c1ccccc1[N+](=O)[O-])OCC(=O)N1CCN(c2ccccc2)CC1 | -1 | x | -1 | x | x | x | x
Cc1cc(O)c(C(C)C)cc1N=Cc1cc([N+](=O)[O-])ccc1O | 9 | 4 | -2 | 27 | 44* | 7 | 1
COc1cc2nc(N3CCNCC3)nc(N)c2cc1OC | -1 | 6 | 11 | 4 | 61* | 66* | 4 | Fluor interf inh=>100
O=C(NCc1ccc(C(=O)N2CCCN(Cc3ccccc3)CC2)cc1)c1cccc(Br)c1 | 1 | x | -3 | x | x | x | x
COc1ccccc1CNC(=O)CN1C(=O)NC2(CCOc3ccccc32)C1=O (centres undefined) | 0 | -1 | -12 | x | 4 | x | x
CCOC(=O)C1=C(O)c2ccccc2C(=O)/C1=C\c1ccc(CC)cc1 | x | -42 | x | 31 | x | x | x
CN1CCN(c2ccc(NC(=O)c3cc(S(N)(=O)=O)ccc3N3CCOCC3)cc2)CC1 | -1 | -3 | -8 | x | 40* | 5 | 8
COC(=O)C1=CN(c2cccc(OCc3ccccc3)c2)C(N)=C(C#N)C1c1cccc(OC)c1OC (centres undefined) | -2 | x | -5 | x | x | x | x
Cc1ccc(-c2csc3nc4c5ccccc5c(NCCCN(C)C)nn4c(=O)c23)cc1 | 0 | -6 | -14 | -12 | 42* | 58* | 12 | Fluor interf inh=>100
CCN(CC)CCCN1C=C2C(=O)C(C)(OC(=O)CCC(=O)OC)C(=O)C=C2C=C1C1CC1 (centres undefined) | 7 | -6 | 21 | 25 | 39 | x | x
COc1ccc(NC(=O)CN(C)C(=O)CCCc2nc3ccccc3s2)cc1 | 0 | -4 | -5 | -1 | 5 | x | x
O=C(CCn1c2c(c3ccccc31)CCCC2)NNC(=O)c1ccc([N+](=O)[O-])cc1 | 0 | 2 | -3 | 3 | 81* | 85* | 7 | Fluor interf inh=>100
COc1ccc2[nH]c(=O)c(CNc3ccccc3OC)cc2c1 | 1 | -4 | 11 | 9 | 51* | 43* | 5 | Fluor interf inh=>100
CCOC(=O)c1cc[nH]c1C | 2 | -1 | -2 | 3 | -16 | x | x
COc1ccc(OC)c2c1cc(C(=O)N[C@H](C(=O)N1CCC[C@H]1C(=O)O)C(C)C)n2C | -8 | -3 | 6 | 11 | 52* | 26 | 4
CCN1CCN(c2ccc(S(=O)(=O)N3CCCCC3)cc2NC(=O)/C=C/c2cc(OC)ccc2OC)CC1 | -1 | -6 | -10 | 0 | 46* | 15 | 2
SMILES | PRMT1 FP inh | PAD4 inh | TDP2 absorb | GSTO1 counter | Apaf1 inhib | Apaf-1 inh conf2 | Rh110 quench | others
COc1cc(/C=C/c2nc3ccc([N+](=O)[O-])cc3s2)ccc1OCC(=O)O | x | -3 | x | 4 | -8 | x | x
CCc1cc(CN2CCOCC2)c(NC(=O)c2ccccc2)s1 | -2 | -4 | 11 | 0 | -6 | x | x
C[C@H](CO)N1C[C@H](C)[C@@H](CN(C)Cc2ccc(Oc3ccccc3)cc2)Oc2c(NC(=O)C3CC3)cccc2C1=O | -2 | 0 | 3 | x | 43* | 22 | -4
CCOC(=O)c1[nH]c(=O)c2ccccc2c1O | -4 | 8 | 16 | 26 | 75* | 26 | 4
CC(=O)NCCNc1nc2cc(-c3ccc4c(ccn4C)c3)sc2c(=O)n1C | -2 | x | -9 | x | x | x | x
O=C(O)c1ccc(N2C(=O)c3ccccc3C2=O)cc1[N+](=O)[O-] | 6 | x | 1 | x | x | x | x
C[C@@H]1[C@@H](c2ccccc2)c2cc3ccccc3nc2C(=O)C[C@@H]1C(=O)N1CCCC1 | 0 | x | 6 | x | x | x | x
CCCCCCN1C[C@@H](n2cc(COC(=O)c3ccccc3)nn2)[C@H](O)C[C@@H]1c1ccccc1 | 11 | x | -7 | x | x | x | x
COc1ccc(S[C@]2(C(=O)N3CCCC3)CC(=O)N(c3ccc4c(ccn4C)c3)[C@@H]2c2ccc(OC)cc2)cc1 | 7 | x | 2 | x | x | x | x
CNC(=O)C[C@H]1CC[C@H]2[C@@H](COc3ccc(NC(=O)Nc4ccccc4)cc3C(=O)N2C)O1 | -2 | x | 5 | x | x | x | x
Nc1c(C(=O)NCC2CCCO2)c2nc3ccccc3nc2n1-c1ccccc1 (centres undefined) | 0 | -6 | -11 | 3 | 60* | 27 | 9
CCOc1ccc(NC(=S)Nc2cccc3cnccc23)cc1 | 6 | -9 | 15 | 6 | 96* | 17 | -4
CCc1cccc(C)c1NC(=S)NCc1ccc2c(c1)cc(C)n2C | 1 | 2 | 6 | -3 | 55* | 21 | 6
CCCCCCCCCCCCCCCC[N+](C)(C)CCN(Cc1ccc(OC)cc1)c1ncccn1 | x | 8 | x | 4 | 98* | 92* | 30 | Fluor interf inh=>100
